Experiment [1] has as its target T1, Nitric oxide synthase 1 (Homo sapiens, UniProt P29475). The experiment is described as follows: In vitro inhibition concentration was evaluated on the effect of conversion by Nitric Oxide synthase of [3H]L-arginine into [3H]L-citrulline.
Experiment [2] concerns HT22 (Mus musculus). The experiment is described as follows: Neuroprotective effect was measured by its ability to protect mouse hippocampal neuronal HT-22 cell lines from oxidative stress caused by glutamate.
The species entered for experiment [3] is Mus musculus. The experiment is described as follows: Ability for prevention of GSH depletion was measured in mouse. The experiment is classed as functional. The gist of the method:
(§1)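 Glutamate-challenged HT22 cells; total intracellular GSH measured by enzymatic glutathione assay, i.e. formation of 5-thio-2-nitrobenzoic acid from GSH oxidation by 5,5'-dithiobis(2-nitrobenzoic acid).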

The species named for experiment [4] is Mus musculus. Briefly: Ability for prevention of GSH depletion was measured in mouse; Not active up to 100 uM. The experiment is classed as functional. The gist of the method: as §1
In experiment [5] the target is T1, Nitric oxide synthase 1. The experiment is described as follows: In vitro inhibition concentration was evaluated on the effect of conversion by Nitric oxide synthase of [3H]L-arginine into [3H]L-citrulline.
Experiment [6] relates to HT22 (Mus musculus). Briefly: Neuroprotective effect was measured by its ability to protect mouse hippocampal neuronal HT-22 cell lines from oxidative stress caused by glutamate; Not active up to 100 uM.
The target in experiment [7] is T1, Nitric oxide synthase 1. Briefly: In vitro inhibition concentration was evaluated on the effect of conversion by Nitric Oxide synthase of [3H]L-arginine into [3H]L-citrulline; Not active up to 100 uM.

T1 sequence (P29475 whole entry): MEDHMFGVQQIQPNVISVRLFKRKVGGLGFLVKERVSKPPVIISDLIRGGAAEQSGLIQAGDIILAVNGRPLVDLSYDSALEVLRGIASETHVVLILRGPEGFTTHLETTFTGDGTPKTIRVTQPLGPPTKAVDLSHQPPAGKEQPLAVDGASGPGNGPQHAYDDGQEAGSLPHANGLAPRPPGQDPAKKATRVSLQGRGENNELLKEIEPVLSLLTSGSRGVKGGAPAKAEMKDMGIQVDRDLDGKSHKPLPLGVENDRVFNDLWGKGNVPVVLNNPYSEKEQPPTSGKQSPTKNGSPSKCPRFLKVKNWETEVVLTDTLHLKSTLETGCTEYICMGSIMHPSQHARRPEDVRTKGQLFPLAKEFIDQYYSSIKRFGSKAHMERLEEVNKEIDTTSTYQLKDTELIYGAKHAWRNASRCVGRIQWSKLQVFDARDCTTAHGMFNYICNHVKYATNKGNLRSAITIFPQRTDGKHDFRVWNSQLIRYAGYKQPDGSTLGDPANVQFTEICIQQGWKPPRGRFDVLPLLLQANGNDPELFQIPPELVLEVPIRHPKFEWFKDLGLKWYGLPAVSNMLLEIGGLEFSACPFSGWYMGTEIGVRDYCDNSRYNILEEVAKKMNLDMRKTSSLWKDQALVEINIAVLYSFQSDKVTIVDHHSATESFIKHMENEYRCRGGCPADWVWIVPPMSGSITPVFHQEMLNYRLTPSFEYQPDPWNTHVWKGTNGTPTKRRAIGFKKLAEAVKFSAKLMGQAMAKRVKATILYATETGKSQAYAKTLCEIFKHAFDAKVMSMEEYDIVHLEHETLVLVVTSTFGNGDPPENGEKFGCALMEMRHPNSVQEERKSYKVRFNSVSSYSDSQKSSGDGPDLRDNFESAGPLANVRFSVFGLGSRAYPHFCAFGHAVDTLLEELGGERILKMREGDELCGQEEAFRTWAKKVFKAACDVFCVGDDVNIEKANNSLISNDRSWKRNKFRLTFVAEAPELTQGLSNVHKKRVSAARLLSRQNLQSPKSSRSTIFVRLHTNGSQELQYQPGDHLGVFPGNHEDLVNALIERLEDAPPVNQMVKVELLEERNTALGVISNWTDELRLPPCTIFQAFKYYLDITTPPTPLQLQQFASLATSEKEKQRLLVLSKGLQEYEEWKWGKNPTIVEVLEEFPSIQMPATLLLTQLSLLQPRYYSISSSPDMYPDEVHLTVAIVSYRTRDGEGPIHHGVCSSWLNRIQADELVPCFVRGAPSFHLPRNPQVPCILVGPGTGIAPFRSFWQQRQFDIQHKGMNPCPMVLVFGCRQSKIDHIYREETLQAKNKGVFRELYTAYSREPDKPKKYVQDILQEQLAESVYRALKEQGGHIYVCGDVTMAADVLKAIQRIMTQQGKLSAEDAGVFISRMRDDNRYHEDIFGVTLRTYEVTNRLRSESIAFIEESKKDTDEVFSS

For orientation: IC50 means the concentration at which inhibition is half-maximal. The low end stands for greater potency in that assay, the high end for weaker potency in that assay. For orientation: EC50 means the concentration needed to bring the measured effect to its halfway point. Low values mean greater potency, high ones weaker potency. `N=C(Nc1ccc(NC(=O)CCCCC2CCSS2)cc1)c1cccs1` (stereo unspecified): the midpoint of inhibition against Nitric oxide synthase 1 [1], the IC50, lay at 3.5 µM. Further, the figures for the EC50 with HT22 (Mus musculus) [2] and in the experiment filed under Mus musculus [3] were 11.1 µM and 46.9 µM, respectively.
Taken in the same sequence, the figures for `N=C(Nc1ccc(CCNC(=O)CCCCC2CCSS2)cc1)c1cccs1` (stereo unspecified) were 1.04 µM, 11.7 µM and 37.1 µM.
With `N=C(Nc1ccccc1)c1cccs1`, the EC50 result in the experiment listed under Mus musculus [4] and in the experiment on HT22 (Mus musculus) [6] was “Not Active” each time. The same compound gave an IC50 against Nitric oxide synthase 1 [5] of 4 µM.
Regarding `NC(=Nc1ccc(CNC(=O)CCCCC2CCSS2)cc1)c1cccs1` (stereo unspecified), on Nitric oxide synthase 1 [1], it took 2.3 µM to reach half-maximal inhibition (IC50). In addition, the values for the EC50 in the experiment on HT22 (Mus musculus) [2] and in the experiment filed under Mus musculus [3] were 6.3 µM and 64.8 µM, respectively.
With `N=C(Nc1ccc(CCNC(=O)CC2CCSS2)cc1)c1cccs1` (stereo unspecified), the IC50 against Nitric oxide synthase 1 [1] turned out to be 1.15 µM. The EC50 worked out at 1.8 µM in the experiment on HT22 (Mus musculus) [2] and 12.3 µM in the experiment listed under Mus musculus [3].
For `NC(=Nc1ccc(NC(=O)CC2CCSS2)cc1)c1cccs1` (stereo unspecified), in that order: 4.4 µM, 9.6 µM and 11.9 µM.
Consider `O=C(O)CCCCC1CCSS1` (stereo not drawn) [LIPOIC ACID, ALPHA], for which, on Nitric oxide synthase 1 [7], the IC50 result was “Not Active”. Moreover, the EC50 in the experiment with HT22 (Mus musculus) [2] was 19.6 µM; in the experiment listed under Mus musculus [3], 122 µM.
